We go through seven molecules from article PMC5269645 (Journal of the American Chemical Society, 2016).

Where two headings read alike, the source gives them in different places.

The target of one assay is rat endomannosidase. To be noted: read-out: IC50, rat endomannosidase; inhibition of cleavage of 14C-labeled GlcMan9GlcNAc; cited from earlier work.
Assay [1] has as its target T1, BtGH99 (Bacteroides thetaiotaomicron, UniProt Q8A109).
T1 sequence (Q8A109 18-382): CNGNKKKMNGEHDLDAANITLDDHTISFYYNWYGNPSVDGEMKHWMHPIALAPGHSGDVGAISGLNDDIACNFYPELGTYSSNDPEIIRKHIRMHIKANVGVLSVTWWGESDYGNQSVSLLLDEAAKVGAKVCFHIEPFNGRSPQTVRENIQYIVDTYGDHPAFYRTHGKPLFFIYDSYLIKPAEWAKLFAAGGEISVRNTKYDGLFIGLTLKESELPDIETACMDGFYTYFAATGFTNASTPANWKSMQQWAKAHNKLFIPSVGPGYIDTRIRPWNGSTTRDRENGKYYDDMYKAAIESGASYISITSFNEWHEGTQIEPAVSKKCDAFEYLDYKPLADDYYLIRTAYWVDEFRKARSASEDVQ
The following applies: read-out: KD values, BtGH99; ITC; cited from earlier work.

Assay [2] has as its target BxGH99. To be noted: read-out: KD values, BxGH99; ITC; cited from earlier work.
Assay [3] has as its target T1, BtGH99. Description: 2D NMR. The class given is binding. The essentials:
(§1)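 1H–15N SOFAST-HMQC spectra of 15N-labeled enzyme (average 58 μM) recorded for 1 h at 298 K in 50 mM potassium phosphate pH 7.0, 50 mM KCl, 5% D2O. Active-site Arg Nε-Hε peak (R295, Bx numbering) served as reporter. Bound fraction from peak intensities at several protein/ligand ratios, fitted against free ligand for KD. Duplicate points; Monte Carlo error propagation (n = 10 000), standard deviation.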

Assay [4] deals with T2, BxGH99 (Bacteroides xylanisolvens, UniProt D6D1V7).
T2 sequence (D6D1V7 13-380): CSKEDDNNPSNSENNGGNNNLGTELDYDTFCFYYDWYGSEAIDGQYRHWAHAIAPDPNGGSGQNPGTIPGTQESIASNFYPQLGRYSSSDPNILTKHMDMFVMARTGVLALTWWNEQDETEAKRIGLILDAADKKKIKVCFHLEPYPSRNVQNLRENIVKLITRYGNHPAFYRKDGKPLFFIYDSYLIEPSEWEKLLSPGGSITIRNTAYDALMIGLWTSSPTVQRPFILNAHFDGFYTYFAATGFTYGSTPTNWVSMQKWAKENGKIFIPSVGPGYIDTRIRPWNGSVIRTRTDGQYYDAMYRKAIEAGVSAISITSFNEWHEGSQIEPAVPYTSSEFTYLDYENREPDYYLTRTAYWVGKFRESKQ
As to the kind of experiment: 2D NMR. The format is binding. The essentials: as §1

A further assay concerns various glycosidases. The following applies: cited from earlier work.

On to `OC[C@H]1NC[C@@H](O)[C@@H](O[C@H]2O[C@H](CO)[C@@H](O)[C@H](O)[C@H]2O)[C@@H]1O` [compound 1, GlcDMJ], for which, at rat endomannosidase, the IC50 (usually the concentration that gives 50% inhibition) was 1.7 µM. In addition, the Kd – broadly, the concentration at which binding is half-saturated – on BtGH99 [1] was 24 µM.

For `OC[C@H]1CNCC(O[C@H]2O[C@H](CO)[C@@H](O)[C@H](O)[C@H]2O)[C@@H]1O` (stereo partly drawn) [compound 2, GlcIFG], on BtGH99 [1], the Kd was 0.63 µM.

As for `OC[C@H]1CNCC(O[C@H]2O[C@H](CO)[C@@H](O)[C@H](O)[C@@H]2O)[C@@H]1O` (stereo partly drawn) [compound 3, ManIFG], the Kd was 0.14 µM at BtGH99 [1] and 0.27 µM on BxGH99 [2].

Turning to `OC[C@H]1OCC[C@@H](O[C@H]2O[C@H](CO)[C@@H](O)[C@H](O)[C@H]2O)[C@@H]1O` [compound 4, GlcddMan], the IC50 at rat endomannosidase is 3.8 µM.

On to `OC[C@H]1OCC[C@@H](O[C@H]2O[C@H](CO)[C@@H](O)[C@H](O)[C@@H]2O)[C@@H]1O` [compound 5, α-D-Mannopyranosyl-(1→3)-1,2-dideoxy-D-mannopyranose], for which the Kd at BtGH99 [3] turned out to be 53 ± 5 µM; on BxGH99 [4] it was 221 ± 11 µM. At BxGH99 [4] (ratio of KD values), the “affinity relative to ManGlucal, fold worse, BxGH99” value stood at 8 fold.

On to `OC[C@H]1O[C@H](O[C@@H]2C=CO[C@H](CO)[C@H]2O)[C@@H](O)[C@@H](O)[C@@H]1O` [compound 7, α-D-Mannopyranosyl-(1→3)-1,5-anhydro-2-deoxy-D-arabino-hex-1-enitol], for which the Kd on BtGH99 [3] was determined as 15 ± 1.9 µM; on BxGH99 [4], 111 ± 11 µM.

Take `OC[C@H]1CNC(O)[C@@H](O)[C@@H]1O` (stereo partly drawn) [noeuromycin]: the “times more tightly bound than isofagomine” value with various glycosidases is on record as 2–4000 times.
